For this experiment, the system named is CAIX-positive SK-RC-52 cells. In words: Cellular binding, flow cytometry and confocal microscopy on CAIX-positive cells. In kind it is cell-based, human. The note with it: fluorescent derivatives, 100 nM, 30 min. In outline:
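SK-RC-52 human renal carcinoma cells were grown in RPMI with 10% FCS and 1% antibiotic-antimycotic at 37 °C, 5% CO₂, and split 1:6 with 0.05% trypsin-EDTA. For confocal imaging, cells were seeded at 10^4 per chamber well in RPMI with 10% FBS and 10 mM HEPES, then grown overnight. Fluorescein-labelled test compounds were imaged with DAPI-stained nuclei. Acetazolamide-fluorescein was the positive control and untargeted fluorescein the negative control.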
(In general: A flow cytometer gives signals particle by particle.)

As to `CC(=O)Nc1nnc(S(N)(=O)=O)s1` [AAZ, acetazolamide], the “binding to CAIX on the surface of SK-RC-52 cells” value is “accumulated on the surface”.

The values are drawn from paper PMC10357458 (ACS Omega, 2023).
